pIC50: −log10 of the molar value. ≈ marks a conversion by molar mass, not a printed value. Calls of active or inactive are those of the source. The calls are words filed in the database; no cut-off is given here.
What was measured:
[1] = biological target: DNA gyrase (Staphylococcus aureus) (UniProt P0A0K8+P20831); assay: Inhibition of Staphylococcus aureus DNA gyrase assessed as inhibition of DNA supercoiling; assay type: protein-complex assay
[2] = system: Mycobacterium tuberculosis; assay: Antimicrobial activity against Mycobacterium tuberculosis H37Rv ATCC 27294 after 28 days by alamar blue assay; assay type: functional; conditions: H37Rv ATCC 27294, 672 h
Escherichia coli = assay: Inhibition of Escherichia coli DNA gyrase assessed as inhibition of DNA supercoiling
[3] = biological target: DNA gyrase subunit B (Mycobacterium smegmatis) (UniProt P0C559); assay: Inhibition of Mycobacterium smegmatis GyrB by ATPase assay; conditions: Mycolicibacterium smegmatis
Chain of DNA gyrase subunit B (Mycobacterium smegmatis) (P0C559 2-675 limits assumed): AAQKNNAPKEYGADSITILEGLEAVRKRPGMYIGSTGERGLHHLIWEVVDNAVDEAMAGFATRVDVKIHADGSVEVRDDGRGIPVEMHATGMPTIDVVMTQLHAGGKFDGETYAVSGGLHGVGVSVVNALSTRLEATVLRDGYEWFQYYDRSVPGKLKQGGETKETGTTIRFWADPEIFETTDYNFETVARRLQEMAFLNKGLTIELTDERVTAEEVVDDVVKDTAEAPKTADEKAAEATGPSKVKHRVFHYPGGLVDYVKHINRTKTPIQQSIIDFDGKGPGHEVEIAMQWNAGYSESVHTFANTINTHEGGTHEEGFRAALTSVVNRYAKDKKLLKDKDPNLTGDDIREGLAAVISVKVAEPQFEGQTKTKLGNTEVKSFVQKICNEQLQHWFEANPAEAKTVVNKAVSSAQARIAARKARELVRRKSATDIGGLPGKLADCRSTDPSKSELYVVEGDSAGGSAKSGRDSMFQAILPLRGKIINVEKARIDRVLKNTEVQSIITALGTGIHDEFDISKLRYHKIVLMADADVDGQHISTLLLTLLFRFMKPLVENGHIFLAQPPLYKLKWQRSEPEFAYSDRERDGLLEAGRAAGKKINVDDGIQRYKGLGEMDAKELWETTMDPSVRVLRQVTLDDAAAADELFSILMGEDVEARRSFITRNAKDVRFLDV

[4] = system: Mycobacterium tuberculosis; assay: Inhibition of Mycobacterium tuberculosis DNA topoisomerase 1 assessed as DNA relaxation at 50 uM
[5] = biological target: DNA gyrase subunit A/DNA gyrase subunit B (Mycobacterium tuberculosis (strain ATCC 25618 / H37Rv), UniProt P9WG45+P9WG47); assay: Inhibition of Mycobacterium tuberculosis DNA gyrase assessed as inhibition of DNA supercoiling after 30 mins by electrophoresis
Chain of DNA gyrase subunit A/DNA gyrase subunit B (P9WG45 whole entry): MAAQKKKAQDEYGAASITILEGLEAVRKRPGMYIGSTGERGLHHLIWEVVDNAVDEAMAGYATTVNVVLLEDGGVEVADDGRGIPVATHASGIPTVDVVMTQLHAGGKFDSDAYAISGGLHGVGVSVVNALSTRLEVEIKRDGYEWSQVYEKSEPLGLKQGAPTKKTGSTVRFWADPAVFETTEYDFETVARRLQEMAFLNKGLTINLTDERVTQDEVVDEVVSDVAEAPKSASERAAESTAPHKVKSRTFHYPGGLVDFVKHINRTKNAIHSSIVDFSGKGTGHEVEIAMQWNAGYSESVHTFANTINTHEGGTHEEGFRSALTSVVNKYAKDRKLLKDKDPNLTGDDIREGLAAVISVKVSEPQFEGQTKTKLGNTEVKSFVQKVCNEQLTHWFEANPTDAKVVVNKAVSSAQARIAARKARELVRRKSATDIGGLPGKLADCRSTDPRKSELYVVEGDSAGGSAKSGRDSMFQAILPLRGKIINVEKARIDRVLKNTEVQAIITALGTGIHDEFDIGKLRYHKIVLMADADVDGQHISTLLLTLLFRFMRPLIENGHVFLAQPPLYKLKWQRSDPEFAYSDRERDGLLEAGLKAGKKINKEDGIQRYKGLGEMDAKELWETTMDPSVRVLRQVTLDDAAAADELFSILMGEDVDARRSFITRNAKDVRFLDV
Chain of DNA gyrase subunit A/DNA gyrase subunit B (P9WG47 whole entry): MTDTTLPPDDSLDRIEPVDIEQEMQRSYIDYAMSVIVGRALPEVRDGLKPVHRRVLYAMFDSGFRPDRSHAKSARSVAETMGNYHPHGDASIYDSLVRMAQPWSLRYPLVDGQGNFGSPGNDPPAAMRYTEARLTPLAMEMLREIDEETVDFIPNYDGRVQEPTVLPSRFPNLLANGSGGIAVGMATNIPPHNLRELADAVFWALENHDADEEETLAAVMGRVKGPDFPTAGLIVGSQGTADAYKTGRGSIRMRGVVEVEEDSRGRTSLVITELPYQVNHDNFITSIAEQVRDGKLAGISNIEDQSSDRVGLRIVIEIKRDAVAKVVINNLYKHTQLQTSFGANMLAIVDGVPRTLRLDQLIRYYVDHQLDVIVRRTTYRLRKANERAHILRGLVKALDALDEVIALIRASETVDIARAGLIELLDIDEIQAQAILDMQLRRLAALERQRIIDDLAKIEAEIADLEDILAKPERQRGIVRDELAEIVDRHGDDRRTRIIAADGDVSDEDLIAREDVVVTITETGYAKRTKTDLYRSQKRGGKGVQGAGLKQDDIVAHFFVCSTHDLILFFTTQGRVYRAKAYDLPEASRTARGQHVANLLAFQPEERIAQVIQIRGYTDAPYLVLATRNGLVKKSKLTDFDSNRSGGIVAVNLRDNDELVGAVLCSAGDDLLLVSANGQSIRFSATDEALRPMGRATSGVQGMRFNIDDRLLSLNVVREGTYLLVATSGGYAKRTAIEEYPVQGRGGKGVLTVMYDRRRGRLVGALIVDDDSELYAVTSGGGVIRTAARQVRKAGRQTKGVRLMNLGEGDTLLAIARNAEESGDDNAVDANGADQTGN

[6] = Cytotoxicity against mouse RAW264.7 cells assessed as inhibition of cell growth at 50 uM after 72 hrs by MTT assay; assay type: cell-based
Procedure, shortened: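 RAW 264.7 mouse macrophages exposed to compound at 50 µM for 72 h. Viability read by MTT conversion to formazan, reported as percent inhibition.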

[7] = biological target: DNA gyrase (Pseudomonas aeruginosa) (UniProt P48372+Q9I7C2); assay: Inhibition of Pseudomonas aeruginosa DNA gyrase assessed as inhibition of DNA supercoiling; assay type: protein-complex assay

Chain of DNA gyrase (Staphylococcus aureus) (P0A0K8 2-644 limits assumed): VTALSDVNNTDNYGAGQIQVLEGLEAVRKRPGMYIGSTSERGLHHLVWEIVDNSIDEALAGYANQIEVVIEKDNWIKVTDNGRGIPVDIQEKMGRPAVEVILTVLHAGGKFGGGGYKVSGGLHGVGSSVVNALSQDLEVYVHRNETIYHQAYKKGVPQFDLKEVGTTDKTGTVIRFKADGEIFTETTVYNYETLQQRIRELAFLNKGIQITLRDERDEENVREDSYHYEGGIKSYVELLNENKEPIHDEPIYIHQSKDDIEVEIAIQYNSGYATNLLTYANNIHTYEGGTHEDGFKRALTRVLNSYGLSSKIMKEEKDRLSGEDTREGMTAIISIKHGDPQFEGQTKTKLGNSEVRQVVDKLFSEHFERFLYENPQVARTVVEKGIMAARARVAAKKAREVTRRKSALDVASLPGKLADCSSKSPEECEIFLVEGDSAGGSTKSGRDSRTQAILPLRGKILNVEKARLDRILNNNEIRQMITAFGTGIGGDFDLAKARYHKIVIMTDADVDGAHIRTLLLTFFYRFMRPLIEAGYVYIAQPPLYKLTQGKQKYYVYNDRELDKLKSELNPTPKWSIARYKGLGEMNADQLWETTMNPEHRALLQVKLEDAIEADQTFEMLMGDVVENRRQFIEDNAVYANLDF
Chain of DNA gyrase (Staphylococcus aureus) (P20831 whole entry partner): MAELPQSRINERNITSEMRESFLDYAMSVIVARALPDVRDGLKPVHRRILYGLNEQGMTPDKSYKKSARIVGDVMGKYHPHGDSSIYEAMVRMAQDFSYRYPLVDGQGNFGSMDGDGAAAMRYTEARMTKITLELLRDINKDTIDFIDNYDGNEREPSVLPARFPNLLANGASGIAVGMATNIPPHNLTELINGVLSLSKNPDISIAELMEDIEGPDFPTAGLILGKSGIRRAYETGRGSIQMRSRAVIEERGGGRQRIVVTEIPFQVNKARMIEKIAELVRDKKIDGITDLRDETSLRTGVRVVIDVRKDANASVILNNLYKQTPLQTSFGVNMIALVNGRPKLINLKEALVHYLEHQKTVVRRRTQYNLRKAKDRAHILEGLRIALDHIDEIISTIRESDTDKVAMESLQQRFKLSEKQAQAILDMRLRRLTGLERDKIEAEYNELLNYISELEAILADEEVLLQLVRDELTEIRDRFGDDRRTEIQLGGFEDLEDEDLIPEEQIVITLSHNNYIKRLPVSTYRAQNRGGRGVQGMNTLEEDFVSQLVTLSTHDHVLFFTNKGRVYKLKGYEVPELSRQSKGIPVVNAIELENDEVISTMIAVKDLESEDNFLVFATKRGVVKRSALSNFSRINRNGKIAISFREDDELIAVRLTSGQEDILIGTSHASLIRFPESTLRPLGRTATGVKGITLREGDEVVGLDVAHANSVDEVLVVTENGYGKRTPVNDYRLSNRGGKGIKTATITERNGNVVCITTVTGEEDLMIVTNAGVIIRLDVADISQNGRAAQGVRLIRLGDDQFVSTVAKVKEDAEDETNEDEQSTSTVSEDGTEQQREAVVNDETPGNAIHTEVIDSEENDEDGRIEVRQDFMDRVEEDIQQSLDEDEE

| SMILES | inhibition [1] | MIC [2] [µM] | inhibition (Escherichia coli) | inhibition [3] | inhibition [4] | pIC50 [5] | inhibition at 72 h, 50 µM [6] [%] | inhibition [7] |
| --- | --- | --- | --- | --- | --- | --- | --- | --- |
| O=C(Nc1ccc(Nc2c3ccccc3nc3ccc(Cl)cc23)cc1)Nc1ccc([N+](=O)[O-])cc1 | inactive | 6.46 (≈ 3.13 µg/mL) | inactive | inactive | inactive | 5.14 | 45.9 | inactive |
| Cc1ccc(S(=O)(=O)Nc2ccc(Nc3c4ccccc4nc4ccc(C)cc34)cc2)cc1 | inactive | 27.6 (≈ 12.5 µg/mL) | inactive | inactive | inactive | 5.01 | 27.8 | inactive |
| Cc1ccc(NC(=S)Nc2ccc(Nc3c4ccccc4nc4ccccc34)cc2)cc1 | inactive | > 57.5 | inactive | inactive | inactive | 4.51 | 27.4 | inactive |
| Cc1ccc(S(=O)(=O)Nc2ccc(Nc3c4ccccc4nc4ccc(Cl)cc34)cc2)cc1 | inactive | > 52.8 | inactive | inactive | inactive | 4.64 | 38.5 | inactive |
| O=[N+]([O-])c1ccc(S(=O)(=O)Nc2ccc(Nc3c4ccccc4nc4ccccc34)cc2)cc1 | inactive | 24.6 (≈ 11.6 µg/mL) | inactive | inactive | inactive | 4.65 | 34.1 | inactive |
| O=C(Nc1ccc(Cl)cc1)Nc1ccc(Nc2c3ccccc3nc3ccccc23)cc1 | inactive | 28.5 (≈ 12.5 µg/mL) | inactive | inactive | inactive | 4.98 | 26.2 | inactive |
| S=C(Nc1ccccc1)Nc1ccc(Nc2c3ccccc3nc3ccc(Cl)cc23)cc1 | inactive | 27.5 (≈ 12.5 µg/mL) | inactive | inactive | inactive | 4.53 | 11.7 | inactive |
| Cc1ccc(NC(=O)Nc2ccc(Nc3c4ccccc4nc4ccc(C)cc34)cc2)cc1 | inactive | 57.8 (≈ 25 µg/mL) | inactive | inactive | inactive | 4.53 | 43.1 | inactive |
| Cc1ccc(S(=O)(=O)Nc2ccc(Nc3c4ccccc4nc4ccccc34)cc2)cc1 | inactive | 28.4 (≈ 12.5 µg/mL) | inactive | inactive | inactive | 5.03 | 28.4 | inactive |
| O=[N+]([O-])c1ccc(NC(=S)Nc2ccc(Nc3c4ccccc4nc4ccccc34)cc2)cc1 | inactive | 13.4 (≈ 6.25 µg/mL) | inactive | inactive | inactive | 4.88 | 20.8 | inactive |
| COc1c(N2C[C@@H]3CCCN[C@@H]3C2)c(F)cc2c(=O)c(C(=O)O)cn(C3CC3)c12 [MOXIFLOXACIN] | – | 1.26 (≈ 0.506 µg/mL) | – | – | – | – | 1.26 | – |
| O=C(Nc1ccc(Cl)cc1)Nc1ccc(Nc2c3ccccc3nc3ccc(Cl)cc23)cc1 | inactive | 13.2 (≈ 6.25 µg/mL) | inactive | inactive | inactive | 4.93 | 17.1 | inactive |
| Cc1ccc(NC(=S)Nc2ccc(Nc3c4ccccc4nc4ccc(C)cc34)cc2)cc1 | inactive | 55.7 (≈ 25 µg/mL) | inactive | inactive | inactive | 4.57 | 35 | inactive |
| S=C(Nc1ccccc1)Nc1ccc(Nc2c3ccccc3nc3ccccc23)cc1 | inactive | 14.9 (≈ 6.25 µg/mL) | inactive | inactive | inactive | 5.09 | 29.2 | inactive |
| Cc1ccc2nc3ccccc3c(Nc3ccc(NC(=S)Nc4ccccc4)cc3)c2c1 | inactive | 7.2 (≈ 3.13 µg/mL) | inactive | inactive | inactive | 5.20 | 10.8 | inactive |
| O=S(=O)(Nc1ccc(Nc2c3ccccc3nc3ccccc23)cc1)c1ccc(Cl)cc1 | inactive | 27.2 (≈ 12.5 µg/mL) | inactive | inactive | inactive | 4.62 | 34.2 | inactive |
| Cc1ccc2nc3ccccc3c(Nc3ccc(NS(=O)(=O)c4ccccc4)cc3)c2c1 | inactive | 28.4 (≈ 12.5 µg/mL) | inactive | inactive | inactive | 5.23 | 39.6 | inactive |
| Cc1ccc2nc3ccccc3c(Nc3ccc(NC(=O)Nc4ccc([N+](=O)[O-])cc4)cc3)c2c1 | inactive | 13.5 (≈ 6.25 µg/mL) | inactive | inactive | inactive | 5.13 | 33.9 | inactive |
| Cc1ccc2nc3ccccc3c(Nc3ccc(NC(=O)Nc4ccc(Cl)cc4)cc3)c2c1 | inactive | 27.6 (≈ 12.5 µg/mL) | inactive | inactive | inactive | 4.94 | 25.9 | inactive |
| O=S(=O)(Nc1ccc(Nc2c3ccccc3nc3ccccc23)cc1)c1ccccc1 | inactive | 14.7 (≈ 6.25 µg/mL) | inactive | inactive | inactive | 4.82 | 42.1 | inactive |
| Cc1ccc(NC(=O)Nc2ccc(Nc3c4ccccc4nc4ccccc34)cc2)cc1 | inactive | 14.9 (≈ 6.25 µg/mL) | inactive | inactive | inactive | 4.88 | 18.4 | inactive |
| Cc1ccc2nc3ccccc3c(Nc3ccc(NC(=S)Nc4ccc(Cl)cc4)cc3)c2c1 | inactive | 26.7 (≈ 12.5 µg/mL) | inactive | inactive | inactive | 4.95 | 26 | inactive |
| O=[N+]([O-])c1ccc(S(=O)(=O)Nc2ccc(Nc3c4ccccc4nc4ccc(Cl)cc34)cc2)cc1 | inactive | 24.8 (≈ 12.5 µg/mL) | inactive | inactive | inactive | 5.09 | 30.4 | inactive |
| NNC(=O)c1ccncc1 [ISONIAZID] | – | 0.66 (≈ 0.0905 µg/mL) | – | – | – | < 4.30 | – | – |
| S=C(Nc1ccc(Cl)cc1)Nc1ccc(Nc2c3ccccc3nc3ccc(Cl)cc23)cc1 | inactive | > 51.1 | inactive | inactive | inactive | 4.50 | 6.7 | inactive |
| Cc1ccc(NC(=S)Nc2ccc(Nc3c4ccccc4nc4ccc(Cl)cc34)cc2)cc1 | inactive | > 53.3 | inactive | inactive | inactive | 4.47 | 25.5 | inactive |
| O=C(Nc1ccc(Nc2c3ccccc3nc3ccccc23)cc1)Nc1ccc([N+](=O)[O-])cc1 | inactive | 27.8 (≈ 12.5 µg/mL) | inactive | inactive | inactive | 4.57 | 19.2 | inactive |
| Cc1ccc2nc3ccccc3c(Nc3ccc(NS(=O)(=O)c4ccc([N+](=O)[O-])cc4)cc3)c2c1 | inactive | 12.9 (≈ 6.25 µg/mL) | inactive | inactive | inactive | 5.08 | 27 | inactive |
| CO[C@H]1/C=C/O[C@@]2(C)Oc3c(C)c(O)c4c(O)c(c(/C=N/N5CCN(C)CC5)c(O)c4c3C2=O)NC(=O)/C(C)=C\C=C\[C@H](C)[C@H](O)[C@@H](C)[C@@H](O)[C@@H](C)[C@H](OC(C)=O)[C@@H]1C [RIFAMPIN] | – | 0.23 (≈ 0.189 µg/mL) | – | – | – | < 4.30 | – | – |
| CO[C@@H]1[C@@H](OC(N)=O)[C@@H](O)[C@H](Oc2ccc3c(O)c(NC(=O)c4ccc(O)c(CC=C(C)C)c4)c(=O)oc3c2C)OC1(C)C [NOVOBIOCIN] | – | > 50 | – | – | – | – | – | – |

Source: ChEMBL document CHEMBL3751721, “Development of acridine derivatives as selective Mycobacterium tuberculosis DNA gyrase inhibitors” (Bioorg Med Chem, 2016)
